Series [1] is described as follows: Half-life in cynomolgus monkey at 0.5 mg/kg, iv. Type of series: ADME, organism-based, Macaca fascicularis. Also noted: dose 0.5 mg/kg, route intravenous. The conditions noted are these: in vivo. The method, boiled down: (§1)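 Fasted cynomolgus monkeys, n = 2 per route, given 0.5 mg/kg po or iv in 20% EtOH, 10% Cremophor EL, 15% PEG400, 15% HPCD, 0.02 mol/L HCl in water. Heparinized blood taken at 0.08–48 h (iv) or 0.50–48 h (po). Plasma stored at −80 °C, analyzed by LC-MS/MS. Parameters from noncompartmental analysis.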

Series [2] addresses RAF proto-oncogene serine/threonine-protein kinase (Homo sapiens, UniProt P04049). Put plainly: Inhibition of Raf-1 activity assessed as MEK1/2 phosphorylation. The method, boiled down: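 Raf-1 activity read as phosphorylation of MEK1/2, detected with europium-labelled anti-phospho-MEK1/2 (Ser217/221) antibody.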
Series [3] concerns KARPAS-299. Put plainly: Antitumor activity against human KARPAS299 xenografted in SCID mouse assessed as tumor growth inhibition at 6 mg/kg, po administered for 11 days after 8 days of tumor implantation. As to conditions: read-out: TGI. Type of series: functional. The method, boiled down: (§2)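 KARPAS-299 grown as sc tumors in SCID mice. Dosing started when tumors reached about 200 mm³, with four mice per group randomized. Vehicle or compound given by oral sonde once daily for 11 days; vehicle 10% DMSO, 10% Cremophor EL, 15% PEG400, 15% HPCD. Tumor volume taken as (L × W²)/2, measured twice weekly. TGI = [1 − (T − T₀)/(C − C₀)] × 100.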

Series [4] in a line: Total clearance in cynomolgus monkey at 0.5 mg/kg, iv. Format: ADME, organism-based, Macaca fascicularis. The conditions noted are these: in vivo. Also noted: dose 0.5 mg/kg, route intravenous. A digest of the protocol: as §1
Series [5] deals with KARPAS-299. As to the kind of experiment: Antitumor activity against human KARPAS299 xenografted in SCID mouse assessed as tumor growth inhibition at 20 mg/kg, po administered for 11 days after 8 days of tumor implantation. Format: functional. As to conditions: read-out: TGI. A digest of the protocol: as §2
In series [6] the target is Proto-oncogene tyrosine-protein kinase Src (Homo sapiens, UniProt P12931). Put plainly: Inhibition of SRC activity by TR-FRET assay. In general terms: In TR-FRET formats the signal depends on donor and acceptor labels being close together.
The target of series [7] is Receptor tyrosine-protein kinase erbB-2 (Homo sapiens, UniProt P04626). Put plainly: Inhibition of HER2 activity by TR-FRET assay.
The target in series [8] is RAC-alpha serine/threonine-protein kinase (Homo sapiens, UniProt P31749). Put plainly: Inhibition of AKT1 activity by fluorescence polarization assay.
Chain of RAC-alpha serine/threonine-protein kinase (P31749 whole entry): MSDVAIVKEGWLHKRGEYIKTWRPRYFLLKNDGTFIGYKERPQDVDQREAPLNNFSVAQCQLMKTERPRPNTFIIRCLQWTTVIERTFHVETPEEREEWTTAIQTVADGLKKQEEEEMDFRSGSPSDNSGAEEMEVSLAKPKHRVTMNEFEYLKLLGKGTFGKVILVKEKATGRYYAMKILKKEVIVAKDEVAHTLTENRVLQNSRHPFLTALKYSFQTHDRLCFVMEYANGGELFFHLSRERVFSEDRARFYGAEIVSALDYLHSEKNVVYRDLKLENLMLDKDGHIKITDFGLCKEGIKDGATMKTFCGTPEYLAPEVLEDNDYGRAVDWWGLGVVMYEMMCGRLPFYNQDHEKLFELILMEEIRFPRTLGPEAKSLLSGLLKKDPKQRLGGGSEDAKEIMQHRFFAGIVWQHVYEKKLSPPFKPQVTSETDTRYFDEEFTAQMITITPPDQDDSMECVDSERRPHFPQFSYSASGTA
Series [9] deals with KARPAS-299. As to the kind of experiment: Antitumor activity against human KARPAS299 xenografted in po dosed SCID mouse assessed as decrease in tumor volume. Type of series: functional, organism-based. The method, boiled down:
as §2
Background: A xenograft is tissue or cells of one species grown in another, often human tumour cells in immunodeficient mice.

Series [10] deals with KARPAS-299. As to the kind of experiment: Antitumor activity against human KARPAS299 xenografted in SCID mouse assessed as tumor growth inhibition at 2 mg/kg, po administered for 11 days after 8 days of tumor implantation. Type of series: functional. The conditions noted are these: read-out: TGI. The method, boiled down:
as §2

The nature of series [11]: Clearance in human liver microsome at 1 uM after 30 mins by LC/MS analysis in the presence of NADPH. As to conditions: liver microsomes. Type of series: ADME. A digest of the protocol: (§3)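 Compound at 1 μM incubated with human or mouse liver microsomes (0.5 mg protein/mL) in 50 mM phosphate buffer pH 7.4 with 1 mM NADPH, 37 °C, 30 min. Stopped with acetonitrile, centrifuged. Remaining compound in the supernatant quantified by LC/MS.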
For orientation: Liver microsomes are a subcellular fraction often used to study metabolism.

Series [12] in a line: Volume of distribution at steady state in cynomolgus monkey at 0.5 mg/kg, iv. Type of series: ADME, organism-based, Macaca fascicularis. Also noted: dose 0.5 mg/kg, route intravenous. The conditions noted are these: in vivo, read-out: Vdss. The method, boiled down: as §1
The test system of series [13] is KARPAS-299. As to the kind of experiment: cells. The conditions noted are these: Homo sapiens, KARPAS-299, 96 h.
Series [14] concerns the target T1, Aurora kinase A (Homo sapiens, UniProt O14965).
T1 sequence (O14965 whole entry): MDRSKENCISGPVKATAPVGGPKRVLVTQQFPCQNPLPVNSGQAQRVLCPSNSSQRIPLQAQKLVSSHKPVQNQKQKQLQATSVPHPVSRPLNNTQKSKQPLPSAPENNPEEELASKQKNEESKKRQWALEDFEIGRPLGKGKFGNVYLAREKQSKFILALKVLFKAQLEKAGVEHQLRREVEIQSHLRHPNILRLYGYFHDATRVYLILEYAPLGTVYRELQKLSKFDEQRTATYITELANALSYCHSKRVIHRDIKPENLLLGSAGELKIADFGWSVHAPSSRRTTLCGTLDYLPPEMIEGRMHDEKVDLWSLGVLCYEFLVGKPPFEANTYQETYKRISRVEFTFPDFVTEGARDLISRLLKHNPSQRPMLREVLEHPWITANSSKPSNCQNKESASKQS
Put plainly: Inhibition of Aurora-A activity by fluorescence polarization assay.

Series [15] concerns the target Hepatocyte growth factor receptor (Homo sapiens, UniProt P08581). Put plainly: Inhibition of MET activity by TR-FRET assay.
For series [16], the target named is Fibroblast growth factor receptor 2 (Homo sapiens, UniProt P21802). As to the kind of experiment: Inhibition of FGFR2 activity by TR-FRET assay.
Series [17] in a line: Cmax in cynomolgus monkey at 0.5 mg/kg, po. Type of series: ADME, organism-based, Macaca fascicularis. Also noted: dose 0.5 mg/kg, route oral. As to conditions: in vivo. The method, boiled down:
as §1

Series [18] in a line: Half-life in cynomolgus monkey at 0.5 mg/kg, po. Format: ADME, organism-based, Macaca fascicularis. Set-up: dose 0.5 mg/kg, route oral. The conditions noted are these: in vivo. A digest of the protocol:
as §1

The target of series [19] is Vascular endothelial growth factor receptor 2 (Homo sapiens, UniProt P35968). As to the kind of experiment: Inhibition of KDR activity by TR-FRET assay.
Chain of Vascular endothelial growth factor receptor 2 (P35968 whole entry): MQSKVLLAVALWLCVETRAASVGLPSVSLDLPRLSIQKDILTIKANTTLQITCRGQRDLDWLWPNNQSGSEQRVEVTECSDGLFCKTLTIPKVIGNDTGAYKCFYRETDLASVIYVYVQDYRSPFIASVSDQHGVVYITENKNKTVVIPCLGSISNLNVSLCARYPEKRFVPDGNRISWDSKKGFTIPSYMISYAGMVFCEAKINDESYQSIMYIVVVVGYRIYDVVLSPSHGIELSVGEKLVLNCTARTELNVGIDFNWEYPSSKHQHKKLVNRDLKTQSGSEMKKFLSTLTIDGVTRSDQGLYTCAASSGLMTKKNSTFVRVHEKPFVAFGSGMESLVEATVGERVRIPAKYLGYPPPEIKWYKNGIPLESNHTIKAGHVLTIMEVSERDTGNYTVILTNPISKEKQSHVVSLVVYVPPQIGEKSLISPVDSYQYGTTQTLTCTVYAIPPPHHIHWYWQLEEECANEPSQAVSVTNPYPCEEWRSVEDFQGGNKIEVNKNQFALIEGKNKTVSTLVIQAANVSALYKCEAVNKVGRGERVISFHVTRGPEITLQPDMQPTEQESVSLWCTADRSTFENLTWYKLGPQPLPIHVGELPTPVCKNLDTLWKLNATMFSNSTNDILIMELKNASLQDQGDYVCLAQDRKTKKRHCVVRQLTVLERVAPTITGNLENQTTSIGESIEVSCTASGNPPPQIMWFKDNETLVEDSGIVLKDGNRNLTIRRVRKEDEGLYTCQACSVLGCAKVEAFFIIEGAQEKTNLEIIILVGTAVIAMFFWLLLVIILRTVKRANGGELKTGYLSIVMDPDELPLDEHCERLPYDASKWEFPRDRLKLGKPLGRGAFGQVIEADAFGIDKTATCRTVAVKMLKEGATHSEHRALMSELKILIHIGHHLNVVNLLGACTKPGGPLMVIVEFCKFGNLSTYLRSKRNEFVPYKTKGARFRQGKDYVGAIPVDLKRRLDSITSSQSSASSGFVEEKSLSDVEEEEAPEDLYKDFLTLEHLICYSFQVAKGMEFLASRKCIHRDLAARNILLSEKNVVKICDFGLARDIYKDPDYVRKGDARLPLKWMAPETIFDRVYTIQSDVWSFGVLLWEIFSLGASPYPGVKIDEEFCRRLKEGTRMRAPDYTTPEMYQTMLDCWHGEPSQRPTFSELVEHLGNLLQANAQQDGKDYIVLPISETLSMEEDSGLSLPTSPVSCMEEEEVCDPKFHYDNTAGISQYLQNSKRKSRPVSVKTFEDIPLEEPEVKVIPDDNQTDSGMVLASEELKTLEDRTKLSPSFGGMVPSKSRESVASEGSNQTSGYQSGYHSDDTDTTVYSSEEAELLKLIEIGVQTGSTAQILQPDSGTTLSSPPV
Series [20] can be described thus: Clearance in mouse liver microsome at 1 uM after 30 mins by LC/MS analysis in the presence of NADPH. Format: ADME. As to conditions: liver microsomes. The method, boiled down:
as §3

Series [21] concerns the target Tyrosine-protein kinase ABL1 (Homo sapiens, UniProt P00519). As to the kind of experiment: Inhibition of ABL activity by TR-FRET assay.
Series [22] addresses Protein kinase C alpha type (Homo sapiens, UniProt P17252). As to the kind of experiment: Inhibition of PKCA activity by fluorescence polarization assay.
In series [23] the target is Mast/stem cell growth factor receptor Kit (Homo sapiens, UniProt P10721). As to the kind of experiment: Inhibition of KIT activity by TR-FRET assay.
Chain of Mast/stem cell growth factor receptor Kit (P10721 whole entry): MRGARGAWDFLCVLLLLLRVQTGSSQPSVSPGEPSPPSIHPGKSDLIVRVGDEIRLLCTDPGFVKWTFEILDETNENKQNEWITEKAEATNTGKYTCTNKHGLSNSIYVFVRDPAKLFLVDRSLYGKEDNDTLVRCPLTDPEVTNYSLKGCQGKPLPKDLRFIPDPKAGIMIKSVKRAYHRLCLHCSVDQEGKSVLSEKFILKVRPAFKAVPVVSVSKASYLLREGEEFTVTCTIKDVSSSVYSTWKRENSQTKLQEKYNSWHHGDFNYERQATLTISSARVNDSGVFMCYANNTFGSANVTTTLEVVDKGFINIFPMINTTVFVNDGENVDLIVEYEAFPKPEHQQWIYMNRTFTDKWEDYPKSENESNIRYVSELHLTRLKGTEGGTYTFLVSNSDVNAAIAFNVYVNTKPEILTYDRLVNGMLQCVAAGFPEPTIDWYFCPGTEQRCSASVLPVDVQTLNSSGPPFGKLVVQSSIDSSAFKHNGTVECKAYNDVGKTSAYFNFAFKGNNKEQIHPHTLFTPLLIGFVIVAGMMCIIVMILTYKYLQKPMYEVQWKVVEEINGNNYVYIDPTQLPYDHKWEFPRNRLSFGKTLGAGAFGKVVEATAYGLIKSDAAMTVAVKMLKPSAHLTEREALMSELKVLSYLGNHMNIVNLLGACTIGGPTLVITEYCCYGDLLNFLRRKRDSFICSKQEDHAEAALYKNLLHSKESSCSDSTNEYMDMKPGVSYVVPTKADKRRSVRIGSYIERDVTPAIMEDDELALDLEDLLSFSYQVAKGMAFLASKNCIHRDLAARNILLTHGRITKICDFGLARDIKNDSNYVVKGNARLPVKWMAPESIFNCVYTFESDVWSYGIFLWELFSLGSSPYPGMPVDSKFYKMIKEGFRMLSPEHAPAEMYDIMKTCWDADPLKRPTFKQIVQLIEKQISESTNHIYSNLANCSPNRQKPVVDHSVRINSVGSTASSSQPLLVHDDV
Series [24] deals with T2, Protein kinase C beta type (Homo sapiens, UniProt P05771). Put plainly: Inhibition of PKCb2 activity by fluorescence polarization assay.
T2 sequence (P05771 whole entry): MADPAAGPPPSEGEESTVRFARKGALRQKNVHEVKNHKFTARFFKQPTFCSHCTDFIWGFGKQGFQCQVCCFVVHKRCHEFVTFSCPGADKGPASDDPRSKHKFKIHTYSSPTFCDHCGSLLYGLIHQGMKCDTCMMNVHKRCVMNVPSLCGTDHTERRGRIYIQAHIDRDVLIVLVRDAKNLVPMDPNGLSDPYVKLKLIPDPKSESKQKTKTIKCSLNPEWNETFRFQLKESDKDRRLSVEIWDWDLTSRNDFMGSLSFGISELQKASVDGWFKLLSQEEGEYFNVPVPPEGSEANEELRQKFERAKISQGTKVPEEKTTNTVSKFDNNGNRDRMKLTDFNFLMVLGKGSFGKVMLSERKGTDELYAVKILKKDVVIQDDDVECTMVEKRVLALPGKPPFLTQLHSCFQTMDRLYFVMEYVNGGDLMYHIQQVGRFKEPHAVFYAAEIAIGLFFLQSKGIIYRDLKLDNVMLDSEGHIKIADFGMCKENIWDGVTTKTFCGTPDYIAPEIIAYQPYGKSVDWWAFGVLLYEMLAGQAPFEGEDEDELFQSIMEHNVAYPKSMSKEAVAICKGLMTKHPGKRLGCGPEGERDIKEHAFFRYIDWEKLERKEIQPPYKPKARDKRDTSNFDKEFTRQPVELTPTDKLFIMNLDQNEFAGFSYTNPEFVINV
Series [25] concerns the target Insulin receptor (Homo sapiens, UniProt P06213). As to the kind of experiment: Inhibition of INSR activity by TR-FRET assay.
Series [26] can be described thus: AUC in cynomolgus monkey at 0.5 mg/kg, po. Format: ADME, organism-based, Macaca fascicularis. As to conditions: plasma. Set-up: dose 0.5 mg/kg, route oral. The method, boiled down:
as §1

For series [27], the target named is T2, Protein kinase C beta type. Put plainly: Inhibition of PKCb1 activity by fluorescence polarization assay.
Series [28] has as its target Insulin-like growth factor 1 receptor (Homo sapiens, UniProt P08069). Put plainly: Inhibition of IGF1R activity by TR-FRET assay.
Series [29] in a line: Oral bioavailability in cynomolgus monkey at 0.5 mg/kg. Type of series: ADME, organism-based, Macaca fascicularis. As to conditions: in vivo. A digest of the protocol: as §1
Series [30] has as its target ALK tyrosine kinase receptor (Homo sapiens, UniProt Q9UM73).

Chain of ALK tyrosine kinase receptor (Q9UM73 whole entry): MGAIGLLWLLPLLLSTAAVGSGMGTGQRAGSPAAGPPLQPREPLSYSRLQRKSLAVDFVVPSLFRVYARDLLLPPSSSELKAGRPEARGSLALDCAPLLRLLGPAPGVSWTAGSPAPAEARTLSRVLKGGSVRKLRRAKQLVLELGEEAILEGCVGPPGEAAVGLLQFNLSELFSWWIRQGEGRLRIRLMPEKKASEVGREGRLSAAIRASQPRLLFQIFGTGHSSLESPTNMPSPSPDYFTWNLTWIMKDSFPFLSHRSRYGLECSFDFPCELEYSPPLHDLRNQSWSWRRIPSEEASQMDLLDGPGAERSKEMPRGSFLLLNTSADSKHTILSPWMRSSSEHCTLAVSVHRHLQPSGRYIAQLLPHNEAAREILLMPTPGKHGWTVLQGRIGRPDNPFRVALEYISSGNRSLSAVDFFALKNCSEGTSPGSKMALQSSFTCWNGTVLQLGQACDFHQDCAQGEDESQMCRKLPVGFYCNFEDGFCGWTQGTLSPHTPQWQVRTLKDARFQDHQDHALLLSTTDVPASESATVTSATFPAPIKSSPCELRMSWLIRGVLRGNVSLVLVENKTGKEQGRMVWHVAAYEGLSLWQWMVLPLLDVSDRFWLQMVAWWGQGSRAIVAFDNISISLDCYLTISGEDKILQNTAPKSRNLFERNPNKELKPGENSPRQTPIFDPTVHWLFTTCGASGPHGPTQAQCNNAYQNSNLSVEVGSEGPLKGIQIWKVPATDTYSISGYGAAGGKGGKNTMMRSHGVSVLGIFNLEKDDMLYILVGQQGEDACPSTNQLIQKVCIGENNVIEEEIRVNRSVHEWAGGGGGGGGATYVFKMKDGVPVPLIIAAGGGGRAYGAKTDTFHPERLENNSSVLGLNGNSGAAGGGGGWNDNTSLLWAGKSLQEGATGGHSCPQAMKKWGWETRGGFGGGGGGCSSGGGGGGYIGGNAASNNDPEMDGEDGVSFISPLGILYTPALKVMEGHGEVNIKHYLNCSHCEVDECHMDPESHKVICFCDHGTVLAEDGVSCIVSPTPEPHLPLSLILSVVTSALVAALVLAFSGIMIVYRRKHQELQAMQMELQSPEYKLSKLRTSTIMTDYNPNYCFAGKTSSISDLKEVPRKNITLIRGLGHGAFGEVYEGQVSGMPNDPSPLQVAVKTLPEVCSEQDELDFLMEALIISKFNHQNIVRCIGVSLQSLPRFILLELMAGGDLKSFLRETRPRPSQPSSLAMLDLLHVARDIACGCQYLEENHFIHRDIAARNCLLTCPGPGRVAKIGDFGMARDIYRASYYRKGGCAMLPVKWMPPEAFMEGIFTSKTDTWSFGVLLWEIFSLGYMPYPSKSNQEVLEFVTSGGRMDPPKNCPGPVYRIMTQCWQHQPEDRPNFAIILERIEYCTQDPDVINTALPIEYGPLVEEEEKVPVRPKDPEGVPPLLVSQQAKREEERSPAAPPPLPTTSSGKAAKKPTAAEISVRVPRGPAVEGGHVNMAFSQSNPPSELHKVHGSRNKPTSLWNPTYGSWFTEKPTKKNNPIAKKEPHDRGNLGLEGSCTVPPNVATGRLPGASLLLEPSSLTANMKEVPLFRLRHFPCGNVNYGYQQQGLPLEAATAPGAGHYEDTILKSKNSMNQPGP

Usually half-life stands for the time needed for the level to fall by half in the phase considered. As a reminder, the IC50 is the concentration that inhibits the measured activity by half. As a reminder, the clearance is the rate of elimination divided by the concentration. In general, microsomal CLint refers to the rate of metabolic loss divided by the concentration. In general, Cmax refers to the peak of the concentration-time curve. Broadly, the AUC is concentration integrated over time. As usually defined, the bioavailability is dose-corrected exposure relative to a reference, in per cent. As for `CCc1cc2c(cc1N1CCN(C3COC3)CC1)C(C)(C)c1[nH]c3cc(C#N)ccc3c1C2=O`, the half-life in [1] is 5.3 h; in [18], 6.25 h. Moreover, the concentration for half-maximal inhibition (IC50) in [2] was greater than 50000 nM; in series [6] it was greater than 50000 nM; in series [7], greater than 50000 nM; in series [8] it was greater than 50000 nM; in [13], 12.8 nM; in series [14] it was greater than 50000 nM. Further, the IC50 in series [15] is greater than 5000 nM; in [16], greater than 50000 nM; in series [19] it was greater than 5000 nM; in series [21], greater than 50000 nM; in series [22], greater than 50000 nM; in series [23], greater than 5000 nM. Besides, the IC50 was greater than 50000 nM in series [24], 460 nM in series [25], greater than 50000 nM in series [27] and greater than 50000 nM in series [28]. For the same molecule, in series [3], the inhibition in vivo at 6 mg/kg was 103%. The molecule also showed a clearance in series [4] of 0.73 mL/min/kg. Besides, in [5], the inhibition in vivo at 20 mg/kg worked out at 119%. Besides, the Activity entry in series [9] is “Dose-dependent effect”. In addition, the inhibition in vivo at 2 mg/kg in series [10] turned out to be 49%. Moreover, the microsomal CLint at 1 µM in series [11] was found to be 17 µL/min/mg; in series [20], 4.5 µL/min/mg. In addition, the Vd in [12] is 0.296 L/kg. Further, the Cmax in series [17] came out at 327 ng/mL. Also, the AUC in [26] was 3270 ng·h/mL. Besides, the bioavailability in [29] came out at 28.2%.
As to `CC(C)c1cc2c(cc1N1CCN(C3COC3)CC1)C(C)(C)c1[nH]c3cc(C#N)ccc3c1C2=O`, the IC50 is 66.4 nM in series [30]; 118 nM in series [13]; greater than 5000 nM in [15]; greater than 5000 nM in series [19]; greater than 5000 nM in series [23]. In addition, the microsomal CLint at 1 µM in series [11] stood at 17.4 µL/min/mg; in [20] it was 4.1 µL/min/mg.
Take `Cc1cc2c(cc1N1CCN(C3COC3)CC1)C(C)(C)c1[nH]c3cc(C#N)ccc3c1C2=O`: the IC50 is 10.6 nM in series [30]; 14.8 nM in series [13]; greater than 5000 nM in series [15]; 60.8 nM in series [19]; 49.8 nM in series [23]. Moreover, the microsomal CLint at 1 µM in series [11] came out at 22.6 µL/min/mg; in series [20], 7 µL/min/mg.
Regarding `CCCc1cc2c(cc1N1CCN(C3COC3)CC1)C(C)(C)c1[nH]c3cc(C#N)ccc3c1C2=O`, the IC50 in series [30] is 15.1 nM; in series [13], 25.3 nM; in series [15], greater than 5000 nM; in [19], greater than 5000 nM; in series [23], greater than 5000 nM. For the same molecule, the microsomal CLint at 1 µM in series [11] was 19.4 µL/min/mg; in [20], 4.7 µL/min/mg.
As to `CC1(C)c2cc(N3CCN(C4COC4)CC3)c(CCC3CCCC3)cc2C(=O)c2c1[nH]c1cc(C#N)ccc21`, the microsomal CLint at 1 µM in series [11] stood at 17.8 µL/min/mg; in [20] it was 44.7 µL/min/mg. The IC50 is 544 nM in series [13], greater than 5000 nM in series [15], greater than 5000 nM in series [19] and greater than 5000 nM in series [23].
Turning to `C#Cc1cc2c(cc1N1CCN(C3COC3)CC1)C(C)(C)c1[nH]c3cc(C#N)ccc3c1C2=O`, the 50% inhibitory concentration (IC50) was 2.7 nM in series [30], greater than 5000 nM in series [15], 455 nM in series [19] and 2420 nM in [23]. The intrinsic metabolic clearance (microsomal CLint) at 1 µM came to 18.9 µL/min/mg in [11] and 2.1 µL/min/mg in series [20].
Turning to `CC1(C)c2cc(N3CCN(C4COC4)CC3)ccc2C(=O)c2c1[nH]c1cc(C#N)ccc21`, the IC50 is greater than 5000 nM in [15], 137 nM in [19] and 83.9 nM in series [23].

The values above are taken from ChEMBL document CHEMBL1821705 (J Med Chem, 2011).
